Some results are limits rather than exact numbers.

In one test the test system is Canis familiaris. In words: Dose causing a 50% increase of coronary blood flow in anesthetized dogs relative to the flow increase caused by injection of 1 microg of nifedipine (100%) after intracoronary administration. The test is classed as functional, Canis lupus familiaris, Coronary artery. In a few lines:
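Anesthetized dogs; compound dissolved in 30% DMF, diluted with saline, injected into the coronary artery. Perfusion pressure and systemic blood pressure measured by pressure transducers.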
Take `COCC1(COC)Oc2ccc(C#N)cc2[C@@H](N=C(NC#N)c2ccccc2)[C@@H]1O`: the ED50 turned out to be 5.4 µg.
Consider `COCC1(COC)Oc2ccc(C#N)cc2[C@@H](Nc2ccc(=O)n(CCSC)n2)[C@@H]1O`, for which the ED50 was 3.3 µg.
Consider `COCC1(COC)Oc2ccc([N+](=O)[O-])cc2[C@@H](N=C(NC#N)c2cccnc2)[C@@H]1O`, for which the ED50 is 4.4 µg.
Consider `CCOCC1(COCC)Oc2ccc(C#N)cc2[C@@H](N=C(NC#N)c2cccnc2)[C@@H]1O`, for which the ED50 is above 30 µg.
Consider `COCC1(COC)Oc2ccc(C#N)cc2[C@@H](Nc2ccc(=O)n(CC(=O)O)n2)[C@@H]1O`, for which the ED50 is above 30 µg.
On the same count and under the same terms, the figure for `COCC1(COC)Oc2ccc(C#N)cc2[C@@H](Nc2ccc(=O)n(CC[N+](=O)[O-])n2)[C@@H]1O` is 1.6 µg.
For the compound `COCC1(COC)Oc2ccc(Br)cc2[C@@H](Nc2ccc(=O)n(C)n2)[C@@H]1O`, the ED50 stood at 2.3 µg.
Still for that read-out and setting: the figure for `COCC1(COC)Oc2ccc(C#N)cc2[C@@H](NC(=O)Nc2ccccc2)[C@@H]1O` is above 30 µg; for `COCC1(COC)Oc2ccc(C#N)cc2[C@@H](N=C(NC#N)c2cccnc2)[C@@H]1O` it is 14 µg.
The same measure, in the same setting: the figure for `COCC1(COC)Oc2ccc(Br)cc2[C@@H](N=C(NC#N)c2cccnc2)[C@@H]1O` is 20 µg; for `COCC1(COC)Oc2ccc(C#N)cc2[C@@H](Nc2ccc(=O)n(CC3CC3)n2)[C@@H]1O` it is 1.5 µg.
As to `COCC1(COC)Oc2ccc(C#N)cc2[C@@H](Oc2ccc(=O)n(C)n2)[C@@H]1O`, the ED50 turned out to be 6.4 µg.
Take `COCC1(COC)Oc2ccc(C#N)cc2[C@@H](Nc2ccc(=O)n(CCF)n2)[C@@H]1O`: the ED50 is 1.8 µg.
Turning to `N#CNC(=N[C@@H]1c2cc(C#N)ccc2OC2(COCOC2)[C@H]1O)c1cccnc1`, the ED50 was above 30 µg.
Still for that read-out and setting: the figure for `COCC1(COC)Oc2ccc([N+](=O)[O-])cc2[C@@H](Nc2ccc(=O)n(C)n2)[C@@H]1O` is 1.1 µg.
Turning to `COCC1(C)Oc2ccc(C#N)cc2[C@@H](N=C(NC#N)c2cccnc2)[C@@H]1O` (stereo partly drawn), the ED50 came to 17 µg.
The same measure, in the same setting: the figure for `COCC1(COC)Oc2ccc(C#N)cc2[C@@H](Nc2ccc(=O)n(Cc3ccccc3)n2)[C@@H]1O` is 28 µg.
The compound `CC1(C)Oc2ccc(C#N)cc2[C@@H](N=C(NC#N)c2cccnc2)[C@@H]1O` had an ED50 of 1.3 µg.
On the same count and under the same terms, the figure for `COCC1(COC)Oc2ccc(C#N)cc2[C@@H](Nc2ccc(=O)n(C(C)C)n2)[C@@H]1O` is 1.3 µg.
The same measure, in the same setting: the figure for `COCC1(COC)Oc2ccc(C#N)cc2[C@@H](Nc2ccc(=S)n(C)n2)[C@@H]1O` is 24 µg; for `COCC1(COC)Oc2ccc(C#N)cc2[C@@H](Nc2ccc(=O)n(-c3ccc([N+](=O)[O-])cc3)n2)[C@@H]1O` it is above 30 µg.
The compound `COCC1(COC)Oc2ccc(C#N)cc2[C@@H](Nc2ccc(=O)n(CC#N)n2)[C@@H]1O` showed an ED50 of 5 µg.
Compound `CCn1nc(N[C@@H]2c3cc(C#N)ccc3OC(COC)(COC)[C@H]2O)ccc1=O` returned an ED50 of 0.57 µg.
The compound `C=CCn1nc(N[C@@H]2c3cc(C#N)ccc3OC(COC)(COC)[C@H]2O)ccc1=O` gave an ED50 of 1.2 µg.
Turning to `CCCC1(C)Oc2ccc(C#N)cc2[C@@H](N=C(NC#N)c2cccnc2)[C@@H]1O` (stereo partly drawn), the ED50 turned out to be 20 µg.
For `COCC1(COC)Oc2ccc(C#N)cc2[C@@H](N=C(NC#N)Nc2ccccc2)[C@@H]1O`, the ED50 is above 30 µg.
The same measure, in the same setting: the figure for `COCC1(COC)Oc2ccc(C#N)cc2[C@@H](Nc2ccc(=O)n(C)n2)[C@@H]1O` is 0.58 µg; for `COCC1(COC)Oc2ccc(C#N)cc2[C@@H](N=C(C)NC#N)[C@@H]1O` it is 6 µg.
On the same count and under the same terms, the figure for `CCCn1nc(N[C@@H]2c3cc(C#N)ccc3OC(COC)(COC)[C@H]2O)ccc1=O` is 1.5 µg; for `COCC1(COC)Oc2ccc(C#N)cc2[C@@H](Nc2ccc(=O)n(CC(F)(F)F)n2)[C@@H]1O` it is 6.4 µg; for `COCC1(COC)Oc2ccc(C#N)cc2[C@@H](Nc2ccc(=O)n(CCC(=O)OC)n2)[C@@H]1O` it is 2.3 µg.
Take `COCC1(COC)Oc2ccc(C#N)cc2[C@@H](NC(=O)c2cccnc2)[C@@H]1O`: the ED50 amounted to 14 µg.
Still for that read-out and setting: the figure for `CC1(COc2ccccc2)Oc2ccc(C#N)cc2[C@@H](N=C(NC#N)c2cccnc2)[C@@H]1O` (stereo partly drawn) is above 30 µg.
Turning to `CCCCCCCn1nc(N[C@@H]2c3cc(C#N)ccc3OC(COC)(COC)[C@H]2O)ccc1=O`, the ED50 stood at 13 µg.
Same read-out and setting: the figure for `COCC1(COC)Oc2ccc(C#N)cc2[C@@H](Nc2ccc(O)nn2)[C@@H]1O` is 6.2 µg.
Compound `COCC1(COC)Oc2ccc(C#N)cc2[C@@H](Nc2ccc(=O)n(CC(=O)OC)n2)[C@@H]1O` had an ED50 of 17 µg.
The compound `COCCn1nc(N[C@@H]2c3cc(C#N)ccc3OC(COC)(COC)[C@H]2O)ccc1=O` had an ED50 of 4.1 µg.

A further test is filed under the species Sus scrofa. In words: Vasorelaxant effect on KCl-Induced contraction of porcine coronary artery. The test is classed as functional.
The compound `CC1(C)Oc2ccc(C#N)cc2[C@@H](N2CCCC2=O)[C@@H]1O` [LEVCROMAKALIM] displayed an IC50 of 360 nM.
Same read-out and setting: the figure for `O=C(NCCO[N+](=O)[O-])c1cccnc1` [NICORANDIL] is 3200 nM; for `COC(=O)C1=C(C)NC(C)=C(C(=O)OC)C1c1ccccc1[N+](=O)[O-]` [NIFEDIPINE] it is 3.6 nM.

For the next test, the species on record is Rattus norvegicus. Briefly: Vasorelaxant effect on KCl-Induced contraction of rat aorta. The test is classed as functional. In a few lines:
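Isolated strips in Krebs-Henseleit solution, 37 °C, gassed with 95% O2/5% CO2, under 1 g resting load; isometric tension recorded. Strips contracted with 30 or 40 mM KCl. Cumulative concentration-relaxation curves; mean IC50 taken as concentration giving 50% relaxation of the KCl-induced contraction.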
`COCC1(COC)Oc2ccc(C#N)cc2[C@@H](Nc2ccc(=O)n(C)n2)[C@@H]1O`: the IC50 came out at 300 nM.
On the same count and under the same terms, the figure for `CC1(C)Oc2ccc(C#N)cc2[C@@H](N2CCCC2=O)[C@@H]1O` [LEVCROMAKALIM] is 290 nM.
Compound `O=C(NCCO[N+](=O)[O-])c1cccnc1` [NICORANDIL] yielded an IC50 of 13000 nM.
Same read-out and setting: the figure for `COC(=O)C1=C(C)NC(C)=C(C(=O)OC)C1c1ccccc1[N+](=O)[O-]` [NIFEDIPINE] is 3.6 nM.

System in the next test: not listed separately
In words: Vasorelaxant effect on KCl-Induced contraction of porcine coronary artery vs rat aorta. The test is classed as functional. The method, boiled down:
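Isolated porcine coronary artery and rat aortic strips in organ bath, Krebs-Henseleit solution, 37 °C, gassed 95% O2/5% CO2; isometric tension under 1 g resting load. Strips contracted with 30 or 40 mM KCl. Mean IC50 (50% relaxation of KCl-induced contraction) from concentration-relaxation curves in each tissue.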
For the compound `CC1(C)Oc2ccc(C#N)cc2[C@@H](N2CCCC2=O)[C@@H]1O` [LEVCROMAKALIM], the Ratio turned out to be 0.81.
For `COC(=O)C1=C(C)NC(C)=C(C(=O)OC)C1c1ccccc1[N+](=O)[O-]` [NIFEDIPINE], the Ratio worked out at 1.

System in the next test: not listed separately
In words: Ratio of vasorelaxant effect on KCl-Induced contraction of rat aorta to that of porcine coronary artery. The test is classed as functional.
As to `COCC1(COC)Oc2ccc(C#N)cc2[C@@H](Nc2ccc(=O)n(C)n2)[C@@H]1O`, the Ratio is recorded as 2.73.
Still for that read-out and setting: the figure for `O=C(NCCO[N+](=O)[O-])c1cccnc1` [NICORANDIL] is 4.06.

The values above are taken from ChEMBL document CHEMBL1129648, “Synthesis and selective coronary vasodilatory activity of 3,4-dihydro-2,2-bis(methoxymethyl)-2H-1-benzopyran-3-ol derivatives: novel potassium channel openers” (J Med Chem, 1996).
